The text below walks through data of ChEMBL document CHEMBL4196175, “First SAR Study for Overriding NRAS Mutant Driven Acute Myeloid Leukemia” (J Med Chem, 2018).

Data set [1] relates to BaF3. The data set can be described thus: Induction of apoptosis in mouse BA/F3 cells expressing NRAS-G12D mutant assessed as decrease in MCL1 levels at 1 uM after 24 hrs by Western blot analysis. It counts as functional, cell-based. The method in brief:
(§1)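 Cells treated 24 h with indicated concentrations (1 µM; 5 µM also used in Ba/F3-NRAS-G12D); cleaved PARP, cleaved caspase 3, bcl-2 and MCL1 detected by western blot with actin as loading control.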
On the technique in general: Immunoblotting shows a protein as a band on a membrane.

The test system of data set [2] is BaF3. The data set can be described thus: Induction of apoptosis in mouse BA/F3 cells expressing NRAS-G12D mutant assessed as increase in cleaved PARP levels at 1 uM after 24 hrs by Western blot analysis. It counts as functional, cell-based. In a few lines:
as §1

Data set [3] concerns BaF3. The experiment in a line: Induction of apoptosis in mouse BA/F3 cells expressing NRAS-G12D mutant assessed as increase in cleaved caspase-3 levels at 1 uM after 24 hrs by Western blot analysis. It counts as functional, cell-based. In a few lines: as §1
Data set [4] has as its system BaF3. The data set can be described thus: Induction of apoptosis in mouse BA/F3 cells expressing NRAS-G12D mutant assessed as increase in apoptotic cell after 24 hrs by annexin V/propidium iodide staining based FACS analysis. It counts as functional. The method in brief: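 Apoptosis scored by flow cytometry after FITC-annexin V/propidium iodide dual staining following 24 h exposure, at 1 µM or a range of indicated concentrations; three independent experiments, mean with SD, one-way ANOVA.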
A general note: A flow cytometer gives signals particle by particle.

Data set [5] has as its system BaF3. The data set can be described thus: Induction of apoptosis in mouse BA/F3 cells expressing NRAS-G12D mutant assessed as increase in cleaved caspase-3 levels at 5 uM after 24 hrs by Western blot analysis. It counts as functional, cell-based. In a few lines: as §1
The target of data set [6] is Proto-oncogene tyrosine-protein kinase Src (Homo sapiens) (UniProt P12931). Conditions: 1 uM.
The target of data set [7] is Fibroblast growth factor receptor 2 (Homo sapiens) (UniProt P21802). The experiment in a line: Inhibition of human FGFR2 at 1 uM relative to control.
Data set [8] has as its target Mitogen-activated protein kinase 11 (Homo sapiens) (UniProt Q15759). The experiment in a line: Inhibition of human P38beta at 1 uM relative to control.
For data set [9], the target named is Tyrosine-protein kinase JAK2 (Homo sapiens) (UniProt O60674). The data set can be described thus: Inhibition of human JAK2 at 1 uM relative to control.
Sequence of Tyrosine-protein kinase JAK2 (Homo sapiens) (O60674 whole entry): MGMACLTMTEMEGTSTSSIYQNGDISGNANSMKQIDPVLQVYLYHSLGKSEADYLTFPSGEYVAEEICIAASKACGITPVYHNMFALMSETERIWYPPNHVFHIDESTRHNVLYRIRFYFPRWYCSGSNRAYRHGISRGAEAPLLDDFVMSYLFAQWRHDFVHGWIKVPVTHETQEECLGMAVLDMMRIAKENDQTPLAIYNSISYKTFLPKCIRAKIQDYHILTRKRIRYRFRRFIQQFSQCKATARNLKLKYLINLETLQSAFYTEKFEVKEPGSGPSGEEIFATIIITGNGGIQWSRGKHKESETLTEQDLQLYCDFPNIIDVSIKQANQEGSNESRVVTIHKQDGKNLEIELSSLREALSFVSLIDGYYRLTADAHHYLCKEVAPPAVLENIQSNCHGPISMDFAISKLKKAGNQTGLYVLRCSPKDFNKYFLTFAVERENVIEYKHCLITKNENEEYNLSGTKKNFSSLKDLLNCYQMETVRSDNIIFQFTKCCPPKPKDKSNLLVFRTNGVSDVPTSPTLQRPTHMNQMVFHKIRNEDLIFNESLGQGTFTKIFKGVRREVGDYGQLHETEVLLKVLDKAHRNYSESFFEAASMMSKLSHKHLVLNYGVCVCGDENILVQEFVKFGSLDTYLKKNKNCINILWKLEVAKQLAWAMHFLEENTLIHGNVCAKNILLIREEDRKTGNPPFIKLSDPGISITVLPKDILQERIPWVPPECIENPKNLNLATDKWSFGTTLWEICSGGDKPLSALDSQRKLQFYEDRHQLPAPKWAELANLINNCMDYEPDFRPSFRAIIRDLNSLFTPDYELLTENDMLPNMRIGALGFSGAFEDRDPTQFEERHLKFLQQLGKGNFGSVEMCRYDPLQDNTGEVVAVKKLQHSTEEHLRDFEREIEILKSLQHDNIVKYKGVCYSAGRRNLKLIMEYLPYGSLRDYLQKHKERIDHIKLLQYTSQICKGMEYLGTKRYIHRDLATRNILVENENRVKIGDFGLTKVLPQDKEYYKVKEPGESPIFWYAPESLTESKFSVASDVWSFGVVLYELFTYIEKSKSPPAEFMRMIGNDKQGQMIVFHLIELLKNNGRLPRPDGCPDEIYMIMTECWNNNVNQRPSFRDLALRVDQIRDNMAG
In data set [10] the target is Serine/threonine-protein kinase B-raf (Homo sapiens) (UniProt P15056). The data set can be described thus: Inhibition of human BRAF at 1 uM relative to control.
In data set [11] the target is Tyrosine-protein kinase ABL2 (Homo sapiens) (UniProt P42684). The data set can be described thus: Inhibition of human ABL2 at 1 uM relative to control.
Data set [12] deals with Platelet-derived growth factor receptor alpha (Homo sapiens) (UniProt P16234). The experiment in a line: Inhibition of human PDGFRa at 1 uM relative to control.
The target of data set [13] is Vascular endothelial growth factor receptor 2 (Homo sapiens) (UniProt P35968). The data set can be described thus: Inhibition of human KDR at 1 uM relative to control.
The subject of data set [14] is OCI-AML-3. The experiment in a line: Antileukemic activity against human OCI-AML3 cells harboring NRAS-Q61L mutant xenografted in immunodeficient po dosed mouse administered qd on day 21 post implantation measured on day 20 post dose. It counts as functional, organism-based. (In xenograft studies the graft and the host belong to different species.)
The target in data set [15] is Tyrosine-protein kinase Fyn (Homo sapiens) (UniProt P06241). The data set can be described thus: Inhibition of human FYN at 1 uM relative to control.
For data set [16], the target named is Tyrosine-protein kinase Lyn (Homo sapiens) (UniProt P07948). Conditions: 1 uM.
Sequence of Tyrosine-protein kinase Lyn (Homo sapiens) (P07948 2-512 limits assumed): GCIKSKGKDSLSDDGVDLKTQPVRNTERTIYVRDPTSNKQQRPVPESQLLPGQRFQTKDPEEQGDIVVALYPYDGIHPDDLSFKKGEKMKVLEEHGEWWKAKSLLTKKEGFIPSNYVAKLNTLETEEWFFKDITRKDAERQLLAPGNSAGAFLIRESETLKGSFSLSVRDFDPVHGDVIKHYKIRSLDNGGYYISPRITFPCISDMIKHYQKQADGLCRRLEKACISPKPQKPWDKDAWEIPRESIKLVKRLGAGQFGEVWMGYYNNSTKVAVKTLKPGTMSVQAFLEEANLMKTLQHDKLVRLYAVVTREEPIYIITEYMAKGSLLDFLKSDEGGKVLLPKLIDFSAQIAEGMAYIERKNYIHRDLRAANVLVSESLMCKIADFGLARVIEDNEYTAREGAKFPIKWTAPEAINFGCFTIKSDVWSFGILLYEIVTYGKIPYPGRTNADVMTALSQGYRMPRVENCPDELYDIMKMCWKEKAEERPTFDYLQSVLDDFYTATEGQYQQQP
The target in data set [17] is Discoidin domain-containing receptor 2 (Homo sapiens) (UniProt Q16832). The experiment in a line: Inhibition of human DDR2 at 1 uM relative to control.
Data set [18] has as its target Epithelial discoidin domain-containing receptor 1 (Homo sapiens) (UniProt Q08345). The data set can be described thus: Inhibition of human DDR1 at 1 uM relative to control.
The target of data set [19] is Tyrosine-protein kinase Blk (Homo sapiens) (UniProt P51451). The data set can be described thus: Inhibition of human BLK at 1 uM relative to control.
Data set [20] deals with Tyrosine-protein kinase Fgr (Homo sapiens) (UniProt P09769). The data set can be described thus: Inhibition of human FGR at 1 uM relative to control.
Data set [21] deals with Tyrosine-protein kinase HCK (Homo sapiens) (UniProt P08631). The data set can be described thus: Inhibition of human HCK at 1 uM relative to control.
For data set [22], the system named is BaF3. The experiment in a line: Antileukemic activity against mouse BA/F3 cells harboring NRAS-G12D mutant/luciferase allografted in immunodeficient mouse at 15 mg/kg/day, po qd administered on day 6 post implantation measured on day 20 post implantation by bioluminescence imaging method. In kind it is functional. In a few lines:
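Immunodeficient mice injected via tail vein with Ba/F3-NRAS-G12D/Luc cells, dosed orally once daily (8 or 15 mg/kg/day) or vehicle for 3 weeks, n=4 per cohort; bioluminescence imaged every two days after luciferin 150 mg/kg, quantified by bio-photonic analysis.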

The target in data set [23] is Proto-oncogene tyrosine-protein kinase receptor Ret (Homo sapiens) (UniProt P07949). The experiment in a line: Inhibition of human RET at 1 uM relative to control.
Data set [24] concerns BaF3. The experiment in a line: Antileukemic activity against mouse BA/F3 cells harboring NRAS-G12D mutant allografted in immunodeficient mouse assessed as median survival time at 15 mg/kg/day, po qd administered on day 6 post implantation (reference value: 23 days). It counts as functional.
Data set [25] deals with Ephrin type-A receptor 1 (Homo sapiens) (UniProt P21709). The data set can be described thus: Inhibition of human EphA1 at 1 uM relative to control.
For data set [26], the target named is Tyrosine-protein kinase Yes (Homo sapiens) (UniProt P07947). The data set can be described thus: Inhibition of human YES at 1 uM relative to control.
Data set [27] in a line: AUCinfinity in mouse at 10 mg/kg, po. In kind it is ADME, organism-based. The arrangement: dose 10 mg/kg, route oral, time infinity. Conditions: in vivo.
Data set [28] is described as follows: Cmax in mouse at 10 mg/kg, po. It counts as ADME, organism-based. Conditions: in vivo. The arrangement: dose 10 mg/kg, route oral.
Data set [29] can be described thus: Tmax in mouse at 10 mg/kg, po. Conditions: in vivo. It counts as ADME, organism-based.
In data set [30] the target is Mitogen-activated protein kinase 14 (Homo sapiens) (UniProt Q16539). The data set can be described thus: Inhibition of human p38alpha at 1 uM relative to control.
Sequence of Mitogen-activated protein kinase 14 (Homo sapiens) (Q16539 whole entry): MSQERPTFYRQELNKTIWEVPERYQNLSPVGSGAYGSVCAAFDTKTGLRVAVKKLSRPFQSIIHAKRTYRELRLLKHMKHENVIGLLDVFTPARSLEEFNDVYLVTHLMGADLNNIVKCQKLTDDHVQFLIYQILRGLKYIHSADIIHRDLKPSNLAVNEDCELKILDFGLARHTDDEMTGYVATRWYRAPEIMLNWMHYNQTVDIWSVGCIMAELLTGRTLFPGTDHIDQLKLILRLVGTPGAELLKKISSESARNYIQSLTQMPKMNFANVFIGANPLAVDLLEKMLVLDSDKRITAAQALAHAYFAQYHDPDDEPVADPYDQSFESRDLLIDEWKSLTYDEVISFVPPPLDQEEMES
The next data set has as its target Activated CDC42 kinase 1 (Homo sapiens, UniProt Q07912). Conditions: 1 uM.
For data set [31], the system named is OCI-AML-3. The experiment in a line: Antileukemic activity against human OCI-AML3 cells harboring NRAS-Q61L mutant xenografted in immunodeficient mouse assessed as tumor volume at 25 mg/kg/day, po qd administered on day 21 post implantation measured on day 20 post dose (reference value: 100%). In kind it is functional.
For data set [32], the system named is OCI-AML-3. The data set can be described thus: Growth inhibition of ACK1/GCK knockdown human OCI-AML3 cells harboring NRAS-Q61L mutant at 0.5 uM after 72 hrs by celltiter-glo assay. In kind it is functional, cell-based.
Data set [33] has as its target Platelet-derived growth factor receptor beta (Homo sapiens) (UniProt P09619). The experiment in a line: Inhibition of human PDGFRbeta at 1 uM relative to control.
Data set [34] has as its system OCI-AML-3. The experiment in a line: Antileukemic activity against human OCI-AML3 cells harboring NRAS-Q61L mutant xenografted in immunodeficient mouse assessed as tumor volume at 15 mg/kg/day, po qd administered on day 21 post implantation measured on day 20 post dose (reference value: 100%). In kind it is functional.
The target of data set [35] is Macrophage colony-stimulating factor 1 receptor (Homo sapiens) (UniProt P07333). The data set can be described thus: Inhibition of human FMS at 1 uM relative to control.
Sequence of Macrophage colony-stimulating factor 1 receptor (Homo sapiens) (P07333 whole entry): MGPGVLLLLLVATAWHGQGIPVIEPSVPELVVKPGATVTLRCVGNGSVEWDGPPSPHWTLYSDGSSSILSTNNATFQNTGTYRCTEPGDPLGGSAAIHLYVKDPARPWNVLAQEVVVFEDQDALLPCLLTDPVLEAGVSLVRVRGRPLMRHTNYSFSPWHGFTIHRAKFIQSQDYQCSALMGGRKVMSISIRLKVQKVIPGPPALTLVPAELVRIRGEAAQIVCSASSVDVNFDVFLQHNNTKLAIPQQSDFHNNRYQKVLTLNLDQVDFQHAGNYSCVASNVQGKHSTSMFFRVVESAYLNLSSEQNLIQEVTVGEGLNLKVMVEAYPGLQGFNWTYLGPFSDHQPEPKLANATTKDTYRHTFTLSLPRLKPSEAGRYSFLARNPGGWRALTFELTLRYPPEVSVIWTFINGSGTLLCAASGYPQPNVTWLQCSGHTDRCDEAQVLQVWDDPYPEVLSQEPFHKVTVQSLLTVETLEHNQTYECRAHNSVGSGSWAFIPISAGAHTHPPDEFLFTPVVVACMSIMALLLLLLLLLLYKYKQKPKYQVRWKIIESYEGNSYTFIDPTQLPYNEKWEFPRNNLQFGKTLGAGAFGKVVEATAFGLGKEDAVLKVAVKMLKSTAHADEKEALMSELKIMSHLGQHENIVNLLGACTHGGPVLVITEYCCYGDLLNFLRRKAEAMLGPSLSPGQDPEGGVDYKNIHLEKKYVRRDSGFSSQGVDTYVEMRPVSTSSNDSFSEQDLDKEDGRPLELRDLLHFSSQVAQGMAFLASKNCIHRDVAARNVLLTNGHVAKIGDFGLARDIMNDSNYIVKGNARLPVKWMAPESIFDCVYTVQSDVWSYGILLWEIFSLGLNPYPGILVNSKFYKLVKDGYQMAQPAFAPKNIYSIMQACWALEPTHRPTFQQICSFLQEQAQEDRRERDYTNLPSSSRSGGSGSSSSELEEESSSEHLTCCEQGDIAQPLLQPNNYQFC
The target of data set [36] is Cytoplasmic tyrosine-protein kinase BMX (Homo sapiens) (UniProt P51813). Conditions: 1 uM.
Sequence of Cytoplasmic tyrosine-protein kinase BMX (Homo sapiens) (P51813 whole entry): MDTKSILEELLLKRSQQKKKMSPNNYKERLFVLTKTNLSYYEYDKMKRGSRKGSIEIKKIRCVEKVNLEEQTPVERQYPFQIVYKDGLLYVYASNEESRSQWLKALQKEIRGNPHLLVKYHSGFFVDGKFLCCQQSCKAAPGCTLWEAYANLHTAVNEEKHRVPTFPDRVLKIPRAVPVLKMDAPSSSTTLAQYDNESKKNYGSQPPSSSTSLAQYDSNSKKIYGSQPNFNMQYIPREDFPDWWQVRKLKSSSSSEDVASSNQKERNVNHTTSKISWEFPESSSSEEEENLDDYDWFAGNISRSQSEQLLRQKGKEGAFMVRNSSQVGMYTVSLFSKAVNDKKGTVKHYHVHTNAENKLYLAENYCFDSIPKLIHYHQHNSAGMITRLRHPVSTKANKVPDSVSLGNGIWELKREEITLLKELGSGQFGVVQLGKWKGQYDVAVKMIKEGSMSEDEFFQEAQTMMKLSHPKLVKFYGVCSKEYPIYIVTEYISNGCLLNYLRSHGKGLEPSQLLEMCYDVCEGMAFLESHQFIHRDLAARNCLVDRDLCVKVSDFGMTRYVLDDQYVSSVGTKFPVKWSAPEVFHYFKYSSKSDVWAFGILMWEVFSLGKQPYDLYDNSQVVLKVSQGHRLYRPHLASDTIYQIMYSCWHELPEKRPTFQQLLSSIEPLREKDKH
A short description of data set [37]: MRTinfinity in mouse at 10 mg/kg, po. In kind it is ADME, organism-based. Conditions: in vivo.

Activity calls are given as the source filed them. The rule behind the calls is not given here. Bounds are passed on as bounds.

Sequence of Mitogen-activated protein kinase 11 (Homo sapiens) (Q15759 whole entry): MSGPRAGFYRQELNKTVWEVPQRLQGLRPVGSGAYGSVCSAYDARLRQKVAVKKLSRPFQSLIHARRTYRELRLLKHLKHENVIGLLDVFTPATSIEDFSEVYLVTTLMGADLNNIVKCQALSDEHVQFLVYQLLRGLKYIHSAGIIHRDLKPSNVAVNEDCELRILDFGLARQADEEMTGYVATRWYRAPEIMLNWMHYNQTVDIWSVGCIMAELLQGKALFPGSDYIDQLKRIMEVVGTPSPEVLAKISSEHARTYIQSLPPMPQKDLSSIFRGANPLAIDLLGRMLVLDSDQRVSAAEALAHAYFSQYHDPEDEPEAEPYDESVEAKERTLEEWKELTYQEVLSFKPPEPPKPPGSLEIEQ
Sequence of Activated CDC42 kinase 1 (Q07912 whole entry, looked up): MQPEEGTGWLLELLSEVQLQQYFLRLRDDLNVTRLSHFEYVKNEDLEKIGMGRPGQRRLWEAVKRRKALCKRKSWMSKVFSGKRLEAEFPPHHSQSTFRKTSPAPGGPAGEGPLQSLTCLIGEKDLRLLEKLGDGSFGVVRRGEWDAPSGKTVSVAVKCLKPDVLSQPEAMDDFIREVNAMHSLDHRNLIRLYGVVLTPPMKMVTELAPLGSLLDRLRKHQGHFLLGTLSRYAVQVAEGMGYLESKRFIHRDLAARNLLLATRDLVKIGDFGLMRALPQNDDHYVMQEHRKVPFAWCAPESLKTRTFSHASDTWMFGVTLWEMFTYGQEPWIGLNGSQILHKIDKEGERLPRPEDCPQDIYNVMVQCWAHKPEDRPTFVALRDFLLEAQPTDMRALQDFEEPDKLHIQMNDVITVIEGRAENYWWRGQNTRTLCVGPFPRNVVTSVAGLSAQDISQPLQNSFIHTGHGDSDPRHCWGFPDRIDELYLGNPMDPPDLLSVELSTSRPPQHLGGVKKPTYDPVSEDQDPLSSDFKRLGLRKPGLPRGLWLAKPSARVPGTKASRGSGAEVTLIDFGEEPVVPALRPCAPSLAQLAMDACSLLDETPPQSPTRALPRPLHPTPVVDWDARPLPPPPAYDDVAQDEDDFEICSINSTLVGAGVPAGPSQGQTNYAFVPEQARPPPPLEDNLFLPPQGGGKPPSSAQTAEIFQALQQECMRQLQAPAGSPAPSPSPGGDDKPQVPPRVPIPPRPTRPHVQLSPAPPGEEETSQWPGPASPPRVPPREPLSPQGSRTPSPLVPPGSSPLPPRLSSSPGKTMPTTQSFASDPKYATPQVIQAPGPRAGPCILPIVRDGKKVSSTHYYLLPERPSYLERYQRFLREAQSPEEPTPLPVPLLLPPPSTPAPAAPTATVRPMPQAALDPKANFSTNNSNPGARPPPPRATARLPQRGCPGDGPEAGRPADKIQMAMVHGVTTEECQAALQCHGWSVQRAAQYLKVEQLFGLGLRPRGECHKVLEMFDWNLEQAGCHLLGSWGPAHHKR

On to `CC(=O)N1CCN(c2ccc(Nc3ncc4c(n3)N(C)C(=O)N(c3cc(NC(=O)c5cccc(C(F)(F)F)c5)ccc3C)C4)cn2)CC1`, for which the outcome with BaF3 [1], with BaF3 [2] and with BaF3 [3] was Active.
As a reminder, the inhibition is the relative decrease from the control value, in per cent. A high value points to a strong effect. The term AUC(0-inf) denotes the area under the concentration-time curve extrapolated to infinity. The low end stands for less exposure, the high end for more exposure. Usually Cmax stands for the maximum level reached in the sampled fluid or tissue. A word on the Tmax: it is the time at which the peak concentration occurs. For orientation: MRT inf means the average time that molecules of a dose stay in the body. As to `Cc1ccc(NC(=O)c2cccc(C(F)(F)F)c2)cc1N1Cc2cnc(N)nc2N(C)C1=O`, the Activity entry was “Dose-dependent effect” in the data set with BaF3 [4]; “Dose-dependent effect” in the data set on OCI-AML-3 [14]; more than 50% in the data set with BaF3 [22]; 14.9% in the data set on OCI-AML-3 [31]; 41.9% in the data set with OCI-AML-3 [34]. For the same compound, the outcome in the data set with BaF3 [5] was Active. Moreover, the inhibition in data set [6] turned out to be 100%; in [7] it was 93.5%; in [8] it was 98%; in data set [9], 94.4%; in [10], 99.1%; in data set [11], 98.3%. For the same compound, the inhibition in data set [12] worked out at 95%; in data set [13], 96.4%; in [15], 99.2%; in data set [16] it was 99.4%; in data set [17], 98.1%; in data set [18] it was 97.8%. Further, the inhibition in [19] is 95.9%; in data set [20] it was 99.1%; in [21], 98.9%; in data set [23] it was 98.7%; in data set [25], 90.7%; in [26], 99.7%. In addition, the inhibition was found to be 98.9% in [30]; 100% on Activated CDC42 kinase 1; 98.1% in data set [33]; 99.1% in data set [35]; 99.4% in data set [36]. The MSD with BaF3 [24] turned out to be 29 days. The AUC(0-inf) in data set [27] turned out to be 52500 ng·h/mL. The compound also had a peak concentration (Cmax) in data set [28] of 2410 ng/mL. Moreover, the Tmax in [29] was 2.7 h. The “growth inhibition (GI)” value in the data set with OCI-AML-3 [32] is “Active”. This compound also showed a mean residence time (MRT inf) in data set [37] of 18.1 h.
